This note sets out measurements from ChEMBL document CHEMBL1145465, “PhoU is a persistence switch involved in persister formation and tolerance to multiple antibiotics and stresses in Escherichia coli” (2007).

Experiment [1] has as its system Escherichia coli. The experiment in a line: Antibacterial activity against Escherichia coli K12 containing deletion deltaphoBR mutant assessed as cell count in stationary phase at 100 ug/ml after 72 hrs. In kind it is functional. Summed up: (§1)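 Deletion mutants were made by the Datsenko–Wanner method. Log-phase or stationary-phase cultures were exposed to ampicillin at 100 μg/ml. CFU/ml was determined at the start and after 5, 24 and 72 h of exposure.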

Experiment [2] relates to Escherichia coli. The experiment in a line: Antibacterial activity against Escherichia coli K12 mutant JHU313 at 6 ug/ml after 48 hrs by disc diffusion method. It counts as functional. The essentials:
(§2)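 Kirby-Bauer disc assay: log-phase LB culture was spread on LB agar for confluent growth. 7-mm nitrocellulose discs were soaked in antibiotic at the listed concentration and placed on the agar. After 48 h at 37°C, the diameter of the inhibition zone was measured in mm.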
(In general: Agar diffusion results depend on both activity and mobility in agar.)

Experiment [3] relates to Escherichia coli. The experiment in a line: Antibacterial activity against Escherichia coli K12 containing deletion deltaphoR mutant assessed as cell count in log phase at 100 ug/ml after 5 hrs. In kind it is functional. The essentials: (§3)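 Wild-type W3110-derived deletion mutants were made by the Datsenko–Wanner method. Log-phase or stationary-phase cultures were exposed to ampicillin 100 μg/ml in MOPS minimal medium at pH 5.0, at 37°C without shaking. Aliquots were taken at set times, washed in saline and plated on LB for viable CFU/ml.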

The test system of experiment [4] is Escherichia coli. The experiment can be described thus: Antibacterial activity against Escherichia coli K12 containing deletion deltaphoR mutant assessed as cell count in log phase at 100 ug/ml after 24 hrs. In kind it is functional. The essentials: as §3
For experiment [5], the system named is Escherichia coli. The experiment can be described thus: Antibacterial activity against Escherichia coli K12 PhoU wild type W3110 assessed as cell count in log phase at 100 ug/ml after 1 day. It counts as functional. Summed up:
(§4)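 Log-phase or stationary-phase cultures exposed to ampicillin 100 μg/ml in MOPS minimal medium (pH 5.0) at 37°C without shaking, for 5 h up to 10 days. Aliquots were taken at each time point, washed in saline and plated on LB plates for viable CFU/ml.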

For experiment [6], the system named is Escherichia coli. The experiment can be described thus: Antibacterial activity against Escherichia coli K12 mutant JHU313 assessed as cell count at 100 ug/ml.
For experiment [7], the system named is Escherichia coli. The experiment in a line: Antibacterial activity against Escherichia coli K12 mutant JHU313 containing plasmid PhoU at 25 ug/ml after 48 hrs by disc diffusion method. In kind it is functional. Summed up:
as §2

Experiment [8] has as its system Escherichia coli. The experiment in a line: Antibacterial activity against Escherichia coli K12 PhoU wild type W3110 assessed as cell count in log phase at 100 ug/ml after 5 days. In kind it is functional. Summed up: as §4
For experiment [9], the system named is Escherichia coli. The experiment in a line: Antibacterial activity against Escherichia coli K12 PhoU wild type W3110 assessed as cell count in log phase at 100 ug/ml after 10 days. In kind it is functional. The essentials: (§5)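 Log-phase or stationary-phase cultures were exposed to ampicillin (100 μg/ml) or norfloxacin (3 μg/ml) in MOPS minimal medium, pH 5.0, at 37°C without shaking, for 5 h to 10 days. Aliquots were saline-washed and plated on LB for CFU/ml.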

Experiment [10] deals with Escherichia coli. The experiment can be described thus: Antibacterial activity against Escherichia coli K12 containing deletion deltaphoU mutant assessed as cell count in log phase at 100 ug/ml after 5 hrs. In kind it is functional. The essentials:
as §3

In experiment [11] the test system is Escherichia coli. The experiment can be described thus: Antibacterial activity against Escherichia coli K12 containing deletion deltaphoB mutant assessed as cell count in stationary phase at 100 ug/ml after 24 hrs. It counts as functional. Summed up:
as §1

Experiment [12] has as its system Escherichia coli. The experiment in a line: Antibacterial activity against Escherichia coli K12 containing PhoU mutant assessed as cell count in stationary phase at 100 ug/ml after 1 day. It counts as functional. Summed up: as §5
The subject of experiment [13] is Escherichia coli. The experiment in a line: Antibacterial activity against Escherichia coli K12 PhoU wild type W3110 assessed as cell count in stationary phase at 100 ug/ml after 5 days. In kind it is functional. Summed up:
as §4

Experiment [14] deals with Escherichia coli. The experiment can be described thus: Antibacterial activity against Escherichia coli K12 mutant JHU313 containing plasmid vector at 4 ug/ml after 48 hrs by disc diffusion method. In kind it is functional. The essentials:
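Kirby-Bauer paper-disc assay: log-phase E. coli (10⁸ bacteria) grown in LB broth, spread on LB agar for confluent growth; 7 mm nitrocellulose discs soaked with antibiotic solution at the listed concentration (μg/ml) placed on surface; incubated 37°C for 48 h; diameter of growth-inhibition zone measured in mm. Strain is the phoU transposon mutant transformed by electroporation with empty vector control.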

Experiment [15] has as its system Escherichia coli. The experiment in a line: Antibacterial activity against Escherichia coli K12 PhoU wild type W3110 assessed as cell count in log phase at 3 ug/ml after 3 days. In kind it is functional. The essentials: as §5
For experiment [16], the system named is Escherichia coli. The experiment can be described thus: Antibacterial activity against Escherichia coli K12 containing deletion deltaphoU mutant assessed as cell count in log phase at 3 ug/ml after 5 hrs. It counts as functional. Summed up: (§6)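 Log-phase or stationary-phase cultures of the ΔphoU deletion mutant (Datsenko–Wanner construction) were exposed to norfloxacin 3 μg/ml in MOPS minimal medium, pH 5.0, at 37°C without shaking, for up to 10 days. Sampled aliquots were washed in saline and plated on LB agar for CFU/ml.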

The subject of experiment [17] is Escherichia coli. The experiment can be described thus: Antibacterial activity against Escherichia coli K12 PhoU wild type W3110 at 2 ug/ml after 48 hrs by disc diffusion method. It counts as functional. Summed up:
(§7)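 Kirby-Bauer disc assay. Log-phase LB culture (10⁸ bacteria) was spread for confluent growth on LB agar. 7 mm nitrocellulose discs soaked in antibiotic at the listed concentrations were laid on the agar. Inhibition zone diameter (mm) was measured after 48 h at 37°C.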

Experiment [18] concerns Escherichia coli. The experiment in a line: Antibacterial activity against Escherichia coli K12 PhoU wild type W3110 at 4 ug/ml after 48 hrs by disc diffusion method. In kind it is functional. The essentials: as §7
Experiment [19] relates to Escherichia coli. The experiment can be described thus: Antibacterial activity against Escherichia coli K12 containing deletion deltaphoU mutant assessed as cell count in stationary phase at 3 ug/ml after 5 hrs. It counts as functional. Summed up: as §6
Experiment [20] has as its system Escherichia coli. The experiment in a line: Antibacterial activity against Escherichia coli K12 PhoU wild type W3110 assessed as cell count in stationary phase at 3 ug/ml after 5 days. It counts as functional. Summed up: as §5
Experiment [21] relates to Escherichia coli. The experiment can be described thus: Antibacterial activity against Escherichia coli K12 containing PhoU mutant assessed as cell count in stationary phase at 3 ug/ml after 5 hrs. In kind it is functional. Summed up:
as §5

For experiment [22], the system named is Escherichia coli. The experiment in a line: Antibacterial activity against Escherichia coli K12 mutant JHU313 containing plasmid vector at 0.1 ug/ml after 48 hrs by disc diffusion method. In kind it is functional. The essentials: as §2
In experiment [23] the test system is Escherichia coli. The experiment can be described thus: Antibacterial activity against Escherichia coli K12 mutant JHU313 containing plasmid vector at 2 ug/ml after 48 hrs by disc diffusion method. In kind it is functional. Summed up:
as §2

Experiment [24] concerns Escherichia coli. The experiment in a line: Antibacterial activity against Escherichia coli K12 PhoU wild type W3110 assessed as cell count in stationary phase at 3 ug/ml after 5 hrs. It counts as functional. The essentials: as §5
Experiment [25] deals with Escherichia coli. The experiment in a line: Antibacterial activity against Escherichia coli K12 PhoU wild type W3110 assessed as cell count in stationary phase at 3 ug/ml after 1 week. In kind it is functional. Summed up:
as §5

Experiment [26] has as its system Escherichia coli. The experiment in a line: Antibacterial activity against Escherichia coli K12 mutant JHU313 containing plasmid PhoU at 4 ug/ml after 48 hrs by disc diffusion method. In kind it is functional. The essentials: as §2
In experiment [27] the test system is Escherichia coli. The experiment in a line: Antibacterial activity against Escherichia coli K12 PhoU wild type W3110 assessed as cell count in log phase at 3 ug/ml after 5 hrs. It counts as functional. The essentials:
as §5

The subject of experiment [28] is Escherichia coli. The experiment in a line: Antibacterial activity against Escherichia coli K12 containing deletion deltaphoU mutant assessed as cell count in stationary phase at 3 ug/ml after 5 days. In kind it is functional. Summed up: as §6
For experiment [29], the system named is Escherichia coli. The experiment in a line: Antibacterial activity against Escherichia coli K12 mutant JHU313 containing plasmid PhoU at 2 ug/ml after 48 hrs by disc diffusion method. In kind it is functional. The essentials:
as §2

The subject of experiment [30] is Escherichia coli. The experiment in a line: Antibacterial activity against Escherichia coli K12 containing PhoU mutant assessed as cell count in log phase at 3 ug/ml after 5 days. In kind it is functional. Summed up: as §5
Experiment [31] concerns Escherichia coli. The experiment in a line: Antibacterial activity against Escherichia coli K12 containing deletion deltaphoU mutant assessed as cell count in log phase at 3 ug/ml after 5 days. In kind it is functional. The essentials:
as §6

Structures are written as SMILES.

For `CC1(C)S[C@@H]2[C@H](NC(=O)[C@H](N)c3ccccc3)C(=O)N2[C@H]1C(=O)O` [AMPICILLIN], the CFU in the experiment with Escherichia coli [1] is 2 10^8/ml; in the experiment with Escherichia coli [3], 1 10^3/ml; with Escherichia coli [4], 1 10^2/ml; with Escherichia coli [5] it was 10 mL⁻¹; in the experiment with Escherichia coli [6], 1.4 10^7/ml; in the experiment with Escherichia coli [8] it was 0 mL⁻¹. For the same compound, the CFU is 0 mL⁻¹ in the experiment with Escherichia coli [9]; 1 10^2/ml in the experiment on Escherichia coli [10]; 1.8 10^9/ml with Escherichia coli [11]; 1 10^7/ml with Escherichia coli [12]; 3 10^7/ml in the experiment with Escherichia coli [13]. In addition, the inhibition zone (IZ) with Escherichia coli [2] worked out at 30 mm; in the experiment with Escherichia coli [7], 36 mm.

Regarding `CCn1cc(C(=O)O)c(=O)c2cc(F)c(N3CCNCC3)cc21` [NORFLOXACIN], the inhibition zone (IZ) in the experiment on Escherichia coli [14] is 44 mm; in the experiment with Escherichia coli [17], 30 mm; in the experiment on Escherichia coli [18], 32 mm; in the experiment with Escherichia coli [22], 29 mm; with Escherichia coli [23], 40 mm; with Escherichia coli [26] it was 36 mm. Moreover, the inhibition zone (IZ) in the experiment on Escherichia coli [29] worked out at 35 mm. The CFU in the experiment on Escherichia coli [15] is on record as 5 10^4/ml; in the experiment on Escherichia coli [16], 5 10^7/ml; with Escherichia coli [19], 6 10^8/ml; in the experiment with Escherichia coli [20], 4 10^6/ml; in the experiment on Escherichia coli [21], 3 10^8/ml; in the experiment on Escherichia coli [24], 5 10^9/ml. The CFU is 1.5 10^4/ml with Escherichia coli [25]; 1 10^8/ml in the experiment with Escherichia coli [27]; 0 mL⁻¹ in the experiment with Escherichia coli [28]; 0 mL⁻¹ with Escherichia coli [30]; 0 mL⁻¹ in the experiment with Escherichia coli [31].
